Results gathered from unrelated publications.
MDH2: Malate dehydrogenase, mitochondrial (MDH2, Sus scrofa, UniProt P00346)
AKT1: RAC-alpha serine/threonine-protein kinase (AKT1, Homo sapiens, UniProt P31749)

COc1c(Br)cccc1C(=O)Nc1ccc(Sc2nc3ccccc3s2)c(Cl)c1  IC50 (MDH2; enzyme activity, inhibitor): > 62.5 µM
CCCN1CCN(c2ccc(-c3cncc(Cl)c3N3CCC4(CCNC4=O)CC3)cc2)CC1  Kd (Cyclin-dependent kinase 1 (CDK1, Homo sapiens, UniProt P06493); cell-free assay; lysate): 18.9 µM
CC(=O)N[C@@H](Cc1ccccc1)C(=O)N1CCC[C@H]1C(=O)N1CCC[C@H]1C(=O)N1CCC[C@H]1C(=O)N1CCC[C@H]1C(=O)O  Kd (Protein enabled homolog (ENAH, UniProt Q8N8S7); binding, fluorescence): 500 µM
CC(=O)N[C@@H](CCCNC(=N)N)C(=O)NCCOCCOCC(=O)N[C@H](CC(=O)O)C(=O)N1CCC[C@H]1B(O)O  Ki (Dipeptidyl peptidase 4 (DPP4, Homo sapiens, UniProt P27487); enzyme activity, inhibitor, fluorescence): 7.13 µM
CC(C)C[C@H](NC(=O)[C@@H](N)CCCNC(=N)N)C(=O)N[C@@H](Cc1ccc(O)cc1)C(=O)N[C@@H](Cc1ccc(O)cc1)C(=O)N[C@@H](Cc1ccccc1)C(=O)N[C@@H](Cc1c[nH]c2ccccc12)C(=O)N[C@@H](CC(=O)O)C(=O)O  Ki (DNA dC->dU-editing enzyme APOBEC-3G (APOBEC3G, Homo sapiens, UniProt Q9HC16); enzyme activity, inhibitor): ~0.65 µM
CNC(=O)c1cc2c(Oc3ccc(NC(=O)C4(C(=O)Nc5ccc(F)cc5)CC4)cc3)ccnc2cc1OC  IC50 (Tyrosine-protein kinase Mer (MERTK, Homo sapiens, UniProt Q12866); enzyme activity, inhibitor, radiometric): 0.0009 µM
O=C(/C=C/c1ccc(-n2ccnc2)cc1)N1CCN(C(=O)c2ccco2)CC1  Kd (Protein ENL, YEATS (MLLT1, Homo sapiens, UniProt Q03111); binding, BLI): 14 µM
CC(C)(C)n1nc(-c2ccc3nc(OC4CC4)ccc3c2)c(C(N)=O)c1N  IC50 (AKT1; cell-free assay): > 10 µM
Cc1ncsc1-c1ccc(CNC(=O)[C@@H]2C[C@@H](O)CN2C(=O)[C@@H](NC(=O)CCCCCCCCCC(=O)N2CCN(CC[C@H](NC(=O)C3(N)CCN(c4ncnc5[nH]ccc45)CC3)c3ccc(Cl)cc3)CC2)C(C)(C)C)cc1  Kd (AKT1; binding, competition with immobilised ligand): 0.01 µM
Cc1cc2nc3c(=O)[nH]c(=O)nc-3n(C[C@H](O)[C@H](O)[C@H](O)COP(=O)(O)OP(=O)(O)OC[C@H]3O[C@@H](n4cnc5c(N)ncnc54)[C@H](O)[C@@H]3O)c2cc1C  Kd (Protein argonaute-2 (AGO2, Homo sapiens, UniProt Q9UKV8); binding; lysate): 0.021 µM
O=C(Nc1ccc(Sc2nc3ccccc3s2)cc1)c1cccc(Br)c1O  IC50 (MDH2; enzyme activity, inhibitor): > 62.5 µM
CCCCCCCCCC(=O)O  EC50 (G-protein coupled receptor 84 (Gpr84, Mus musculus, UniProt Q8CIM5); cAMP, agonist): > 10 µM
O=C(Nc1ccc(Sc2nc3ccccc3s2)c(Cl)c1)c1cccc(Br)c1O  IC50 (MDH2; enzyme activity, inhibitor): > 62.5 µM
Cc1cnc(-c2ccc(-c3ccc(NC(=O)Nc4c(F)cc(F)cc4F)cc3F)c3c2C(=O)NC3)[nH]1  Kd (Proto-oncogene tyrosine-protein kinase Src (SRC, Homo sapiens, UniProt P12931); binding, competition with immobilised ligand): 0.11 µM
